ChEMBL document CHEMBL4689842, “EUbOPEN Chemogenomics Library wave 1” (2021)

Key:
Type in all cases: toxicity, cell-based
[1] = system: Fibroblast; assay: Multiplex assay against human fibroblast
How it was run: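 Phenotypes for tubulin, mitochondrial mass and membrane permeability are expressed as per cents of healthy-nucleus cells. Cells were stained live at seeding with Hoechst33342, BioTracker Green Microtubule Cytoskeleton Dye, MitoTracker Red and Annexin V Alexa Fluor 680, then imaged after compound addition on a CQ1 microscope at 37°C and 5% CO2. Machine-learning gating in CellPathfinder separated Hoechst high-intensity objects from normal cells, divided normal cells by nuclear state (healthy, pyknosed, fragmented) and divided pyknosed cells into mitotic or apoptotic.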

[2] = system: Fibroblast; assay: Incucyte cell viability with human fibroblast; conditions: 10 µM, compound concentration 10 uM; further: filed as whole numbers so only -1 and 0 and 1 occur
[3] = system: U2OS; assay: Incucyte cell viability with U2OS; conditions: human, 10 µM, compound concentration 10 uM; further: filed as whole numbers so only -1 and 0 and 1 occur
[4] = 12 h, 1 µM, compound concentration 1 uM, replicate 1
[5] = 12 h, 1 µM, compound concentration 1 uM, replicate 2
[6] = 12 h, 10 µM, compound concentration 10 uM, replicate 1
[7] = 12 h, 10 µM, compound concentration 10 uM, replicate 2
[8] = 24 h, 1 µM, compound concentration 1 uM, replicate 1
[9] = 24 h, 1 µM, compound concentration 1 uM, replicate 2
[10] = 24 h, 10 µM, compound concentration 10 uM, replicate 1
[11] = 24 h, 10 µM, compound concentration 10 uM, replicate 2
[12] = 6 h, replicate number 1, timepoint 6 hours
[13] = 12 h, replicate number 1, timepoint 12 hours
[14] = 18 h, replicate number 1, timepoint 18 hours
[15] = 24 h, replicate number 1, timepoint 24 hours

With COc1cc2c(Nc3ccc(NC(=O)c4ccccc4)cc3)ncnc2cc1OCCCN1CCOCC1 the “Population Apoptotic (%)” value [1, 4] was 55%, the “Population Fragmented Nuclei (%)” value [1, 4] was 25% and the “Population Healthy Nuclei (%)” value [1, 4] was 53%. The “Population Hoechst High Intensity Objects (%)” value [1, 4] was 35%, the “Population Membrane Permeable-Phenotype (%)” value [1, 4] was 9% and the “Population Mitochondria Different-Phenotype (%)” value [1, 4] was 10%. For the same compound, the “Population Mitotic Cells (%)” value [1, 4] was 44%, the “Population Normal (%)” value [1, 4] was 64% and the “Population Pyknosed Nuclei (%)” value [1, 4] was 20%. For the same compound, the “Population Tubulin-Different-Phenotype (%)” value [1, 4] was 41%, the “Total Cell Count” value [1, 4] was 470 and the “Population Apoptotic (%)” value [1, 5] was 33%. For the same compound, the “Population Fragmented Nuclei (%)” value [1, 5] was 44%, the “Population Healthy Nuclei (%)” value [1, 5] was 46% and the “Population Hoechst High Intensity Objects (%)” value [1, 5] was 30%. For the same compound, the “Population Membrane Permeable-Phenotype (%)” value [1, 5] was 22%, the “Population Mitochondria Different-Phenotype (%)” value [1, 5] was 12% and the “Population Mitotic Cells (%)” value [1, 5] was 66%. For the same compound, the “Population Normal (%)” value [1, 5] was 69%, the “Population Pyknosed Nuclei (%)” value [1, 5] was 8% and the “Population Tubulin-Different-Phenotype (%)” value [1, 5] was 64%. For the same compound, the “Total Cell Count” value [1, 5] was 97, the “Population Apoptotic (%)” value [1, 6] was 82% and the “Population Fragmented Nuclei (%)” value [1, 6] was 39%. For the same compound, the “Population Healthy Nuclei (%)” value [1, 6] was 49%, the “Population Hoechst High Intensity Objects (%)” value [1, 6] was 19% and the “Population Membrane Permeable-Phenotype (%)” value [1, 6] was 9%. For the same compound, the “Population Mitochondria Different-Phenotype (%)” value [1, 6] was 5%, the “Population Mitotic Cells (%)” value [1, 6] was 17% and the “Population Normal (%)” value [1, 6] was 80%. For the same compound, the “Population Pyknosed Nuclei (%)” value [1, 6] was 11%, the “Population Tubulin-Different-Phenotype (%)” value [1, 6] was 4% and the “Total Cell Count” value [1, 6] was 250. For the same compound, the “Population Apoptotic (%)” value [1, 7] was 0%, the “Population Fragmented Nuclei (%)” value [1, 7] was 70% and the “Population Healthy Nuclei (%)” value [1, 7] was 27%. For the same compound, the “Population Hoechst High Intensity Objects (%)” value [1, 7] was 41%, the “Population Membrane Permeable-Phenotype (%)” value [1, 7] was 0% and the “Population Mitochondria Different-Phenotype (%)” value [1, 7] was 7%. The “Population Mitotic Cells (%)” value [1, 7] was 100%, the “Population Normal (%)” value [1, 7] was 58% and the “Population Pyknosed Nuclei (%)” value [1, 7] was 2%. For the same compound, the “Population Tubulin-Different-Phenotype (%)” value [1, 7] was 7%, the “Total Cell Count” value [1, 7] was 82 and the “Population Apoptotic (%)” value [1, 8] was 61%. For the same compound, the “Population Fragmented Nuclei (%)” value [1, 8] was 26%, the “Population Healthy Nuclei (%)” value [1, 8] was 47% and the “Population Hoechst High Intensity Objects (%)” value [1, 8] was 46%. The “Population Membrane Permeable-Phenotype (%)” value [1, 8] was 14%, the “Population Mitochondria Different-Phenotype (%)” value [1, 8] was 17% and the “Population Mitotic Cells (%)” value [1, 8] was 38%. For the same compound, the “Population Normal (%)” value [1, 8] was 53%, the “Population Pyknosed Nuclei (%)” value [1, 8] was 26% and the “Population Tubulin-Different-Phenotype (%)” value [1, 8] was 59%. The “Total Cell Count” value [1, 8] was 391, the “Population Apoptotic (%)” value [1, 9] was 58% and the “Population Fragmented Nuclei (%)” value [1, 9] was 34%. For the same compound, the “Population Healthy Nuclei (%)” value [1, 9] was 42%, the “Population Hoechst High Intensity Objects (%)” value [1, 9] was 41% and the “Population Membrane Permeable-Phenotype (%)” value [1, 9] was 23%. For the same compound, the “Population Mitochondria Different-Phenotype (%)” value [1, 9] was 33%, the “Population Mitotic Cells (%)” value [1, 9] was 41% and the “Population Normal (%)” value [1, 9] was 58%. The “Population Pyknosed Nuclei (%)” value [1, 9] was 24%, the “Population Tubulin-Different-Phenotype (%)” value [1, 9] was 52% and the “Total Cell Count” value [1, 9] was 85. For the same compound, the “Population Apoptotic (%)” value [1, 10] was 76%, the “Population Fragmented Nuclei (%)” value [1, 10] was 31% and the “Population Healthy Nuclei (%)” value [1, 10] was 55%. For the same compound, the “Population Hoechst High Intensity Objects (%)” value [1, 10] was 22%, the “Population Membrane Permeable-Phenotype (%)” value [1, 10] was 6% and the “Population Mitochondria Different-Phenotype (%)” value [1, 10] was 3%. The “Population Mitotic Cells (%)” value [1, 10] was 24%, the “Population Normal (%)” value [1, 10] was 77% and the “Population Pyknosed Nuclei (%)” value [1, 10] was 13%. The “Population Tubulin-Different-Phenotype (%)” value [1, 10] was 5%, the “Total Cell Count” value [1, 10] was 248 and the “Population Apoptotic (%)” value [1, 11] was 66%. For the same compound, the “Population Fragmented Nuclei (%)” value [1, 11] was 69%, the “Population Healthy Nuclei (%)” value [1, 11] was 25% and the “Population Hoechst High Intensity Objects (%)” value [1, 11] was 32%. The “Population Membrane Permeable-Phenotype (%)” value [1, 11] was 15%, the “Population Mitochondria Different-Phenotype (%)” value [1, 11] was 7% and the “Population Mitotic Cells (%)” value [1, 11] was 33%. For the same compound, the “Population Normal (%)” value [1, 11] was 67%, the “Population Pyknosed Nuclei (%)” value [1, 11] was 5% and the “Population Tubulin-Different-Phenotype (%)” value [1, 11] was 15%. The “Total Cell Count” value [1, 11] was 77, the “Growth Rate” value ([2]; 0 h, replicate number 2, timepoint 0 hours) was 1 and the “Growth Rate” value [2, 12] was 0. For the same compound, the “Growth Rate” value [2, 13] was 0, the “Growth Rate” value [2, 14] was 0 and the “Growth Rate” value [2, 15] was 0. For the same compound, the “Growth Rate” value ([3]; 0 h, replicate number 1, timepoint 0 hours) was 1, the “Growth Rate” value [3, 12] was 1 and the “Growth Rate” value [3, 13] was 0. The “Growth Rate” value [3, 14] was 0, the “Growth Rate” value ([3]; 18 h, replicate number 2, timepoint 18 hours) was 1 and the “Growth Rate” value [3, 15] was 0. The “Growth Rate” value ([3]; 24 h, replicate number 2, timepoint 24 hours) was 1.
